Results taken from ChEMBL document CHEMBL3351372, “Structure-Based Drug Design of Novel Potent and Selective Tetrahydropyrazolo[1,5-a]pyrazines as ATR Inhibitors” (ACS Med Chem Lett, 2015).
In brackets after ≈: the same amount, converted by molar mass.

Assays:
Cytochrome P450 3A4 = Cytochrome P450 3A4 (Homo sapiens, UniProt P08684); assay: Time dependent inhibition of CYP3A4 in human liver microsomes using midazolam as substrate assessed as ratio of Kinact to Ki preincubated for 0 to 30 mins followed by NADPH addition in phosphate buffer at 50 uM; type: ADME
Chain of Cytochrome P450 3A4 (P08684 whole entry): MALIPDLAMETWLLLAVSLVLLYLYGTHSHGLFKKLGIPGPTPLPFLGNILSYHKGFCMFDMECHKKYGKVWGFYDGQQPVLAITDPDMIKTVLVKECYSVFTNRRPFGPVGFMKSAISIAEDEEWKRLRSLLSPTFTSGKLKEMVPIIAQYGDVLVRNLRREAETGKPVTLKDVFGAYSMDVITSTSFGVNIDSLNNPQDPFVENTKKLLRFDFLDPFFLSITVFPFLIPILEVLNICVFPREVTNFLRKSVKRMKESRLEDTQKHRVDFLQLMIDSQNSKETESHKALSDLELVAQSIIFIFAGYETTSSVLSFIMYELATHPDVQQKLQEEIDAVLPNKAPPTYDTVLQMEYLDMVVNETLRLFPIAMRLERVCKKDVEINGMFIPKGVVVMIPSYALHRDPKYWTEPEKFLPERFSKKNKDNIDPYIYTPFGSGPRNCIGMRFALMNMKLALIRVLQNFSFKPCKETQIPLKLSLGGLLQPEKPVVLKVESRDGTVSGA
Outline: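 Compound was preincubated with human liver microsomes (0.5 mg/mL) in 100 mM phosphate buffer with 1 mM NADPH for 0, 5, 15 and 30 min, testing 50 μM plus serial dilutions. The mix was diluted 20-fold and incubated with 20 μM midazolam to measure residual CYP3A4 activity. Activity versus preincubation time gave the kinetic TDI parameters.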

[1] = molecular target: Serine/threonine-protein kinase ATR (Homo sapiens, UniProt Q13535); assay: Inhibition of ATR (unknown origin) using Avi-tagged protein substrate by alphascreen assay
[2] = molecular target: Phosphatidylinositol 4,5-bisphosphate 3-kinase catalytic subunit alpha isoform (Homo sapiens, UniProt P42336); assay: Inhibition of PI3Kalpha (unknown origin)
Chain of Phosphatidylinositol 4,5-bisphosphate 3-kinase catalytic subunit alpha isoform (P42336 whole entry, canonical isoform): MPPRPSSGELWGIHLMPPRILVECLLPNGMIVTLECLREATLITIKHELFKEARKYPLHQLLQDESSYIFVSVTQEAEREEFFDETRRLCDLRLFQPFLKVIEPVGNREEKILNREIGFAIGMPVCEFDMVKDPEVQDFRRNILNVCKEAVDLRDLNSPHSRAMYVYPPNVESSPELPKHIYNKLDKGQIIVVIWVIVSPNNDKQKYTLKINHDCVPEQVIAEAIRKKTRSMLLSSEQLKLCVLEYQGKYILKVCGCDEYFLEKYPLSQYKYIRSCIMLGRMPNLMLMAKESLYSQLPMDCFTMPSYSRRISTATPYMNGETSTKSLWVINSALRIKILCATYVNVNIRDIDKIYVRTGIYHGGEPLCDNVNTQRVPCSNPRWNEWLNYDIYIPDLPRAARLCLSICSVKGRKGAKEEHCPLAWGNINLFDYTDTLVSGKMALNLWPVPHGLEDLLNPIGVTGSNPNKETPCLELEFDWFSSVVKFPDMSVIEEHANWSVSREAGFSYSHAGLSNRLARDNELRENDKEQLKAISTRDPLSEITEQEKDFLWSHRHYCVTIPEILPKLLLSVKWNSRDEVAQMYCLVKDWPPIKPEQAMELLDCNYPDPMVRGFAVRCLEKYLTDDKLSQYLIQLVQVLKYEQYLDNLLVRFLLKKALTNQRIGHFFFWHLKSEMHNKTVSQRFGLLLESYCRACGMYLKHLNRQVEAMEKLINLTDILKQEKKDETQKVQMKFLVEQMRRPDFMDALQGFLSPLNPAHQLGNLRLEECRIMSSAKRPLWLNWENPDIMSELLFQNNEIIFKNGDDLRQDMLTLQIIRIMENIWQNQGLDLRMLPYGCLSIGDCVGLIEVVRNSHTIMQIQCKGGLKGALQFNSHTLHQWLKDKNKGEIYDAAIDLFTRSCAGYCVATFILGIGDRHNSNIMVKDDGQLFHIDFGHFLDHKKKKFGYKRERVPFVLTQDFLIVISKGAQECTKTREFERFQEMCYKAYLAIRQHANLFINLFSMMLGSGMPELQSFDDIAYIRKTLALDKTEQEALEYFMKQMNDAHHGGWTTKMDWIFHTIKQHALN

[3] = Inhibition of CHK1 in HeLa S3 cells assessed as inhibition of phosphorylation at ser345 by AlphaScreen SureFire CHK1 (p-Ser345) assay
[4] = Solubility of the compound in PBS buffer at pH 7 by miniaturized shake flask equilibrium solubility assay
[5] = molecular target: Serine-protein kinase ATM (Homo sapiens, UniProt Q13315); assay: Inhibition of ATM (unknown origin) using p53-Q10-K17 peptide substrate by alphascreen assay
Chain of Serine-protein kinase ATM (Q13315 whole entry): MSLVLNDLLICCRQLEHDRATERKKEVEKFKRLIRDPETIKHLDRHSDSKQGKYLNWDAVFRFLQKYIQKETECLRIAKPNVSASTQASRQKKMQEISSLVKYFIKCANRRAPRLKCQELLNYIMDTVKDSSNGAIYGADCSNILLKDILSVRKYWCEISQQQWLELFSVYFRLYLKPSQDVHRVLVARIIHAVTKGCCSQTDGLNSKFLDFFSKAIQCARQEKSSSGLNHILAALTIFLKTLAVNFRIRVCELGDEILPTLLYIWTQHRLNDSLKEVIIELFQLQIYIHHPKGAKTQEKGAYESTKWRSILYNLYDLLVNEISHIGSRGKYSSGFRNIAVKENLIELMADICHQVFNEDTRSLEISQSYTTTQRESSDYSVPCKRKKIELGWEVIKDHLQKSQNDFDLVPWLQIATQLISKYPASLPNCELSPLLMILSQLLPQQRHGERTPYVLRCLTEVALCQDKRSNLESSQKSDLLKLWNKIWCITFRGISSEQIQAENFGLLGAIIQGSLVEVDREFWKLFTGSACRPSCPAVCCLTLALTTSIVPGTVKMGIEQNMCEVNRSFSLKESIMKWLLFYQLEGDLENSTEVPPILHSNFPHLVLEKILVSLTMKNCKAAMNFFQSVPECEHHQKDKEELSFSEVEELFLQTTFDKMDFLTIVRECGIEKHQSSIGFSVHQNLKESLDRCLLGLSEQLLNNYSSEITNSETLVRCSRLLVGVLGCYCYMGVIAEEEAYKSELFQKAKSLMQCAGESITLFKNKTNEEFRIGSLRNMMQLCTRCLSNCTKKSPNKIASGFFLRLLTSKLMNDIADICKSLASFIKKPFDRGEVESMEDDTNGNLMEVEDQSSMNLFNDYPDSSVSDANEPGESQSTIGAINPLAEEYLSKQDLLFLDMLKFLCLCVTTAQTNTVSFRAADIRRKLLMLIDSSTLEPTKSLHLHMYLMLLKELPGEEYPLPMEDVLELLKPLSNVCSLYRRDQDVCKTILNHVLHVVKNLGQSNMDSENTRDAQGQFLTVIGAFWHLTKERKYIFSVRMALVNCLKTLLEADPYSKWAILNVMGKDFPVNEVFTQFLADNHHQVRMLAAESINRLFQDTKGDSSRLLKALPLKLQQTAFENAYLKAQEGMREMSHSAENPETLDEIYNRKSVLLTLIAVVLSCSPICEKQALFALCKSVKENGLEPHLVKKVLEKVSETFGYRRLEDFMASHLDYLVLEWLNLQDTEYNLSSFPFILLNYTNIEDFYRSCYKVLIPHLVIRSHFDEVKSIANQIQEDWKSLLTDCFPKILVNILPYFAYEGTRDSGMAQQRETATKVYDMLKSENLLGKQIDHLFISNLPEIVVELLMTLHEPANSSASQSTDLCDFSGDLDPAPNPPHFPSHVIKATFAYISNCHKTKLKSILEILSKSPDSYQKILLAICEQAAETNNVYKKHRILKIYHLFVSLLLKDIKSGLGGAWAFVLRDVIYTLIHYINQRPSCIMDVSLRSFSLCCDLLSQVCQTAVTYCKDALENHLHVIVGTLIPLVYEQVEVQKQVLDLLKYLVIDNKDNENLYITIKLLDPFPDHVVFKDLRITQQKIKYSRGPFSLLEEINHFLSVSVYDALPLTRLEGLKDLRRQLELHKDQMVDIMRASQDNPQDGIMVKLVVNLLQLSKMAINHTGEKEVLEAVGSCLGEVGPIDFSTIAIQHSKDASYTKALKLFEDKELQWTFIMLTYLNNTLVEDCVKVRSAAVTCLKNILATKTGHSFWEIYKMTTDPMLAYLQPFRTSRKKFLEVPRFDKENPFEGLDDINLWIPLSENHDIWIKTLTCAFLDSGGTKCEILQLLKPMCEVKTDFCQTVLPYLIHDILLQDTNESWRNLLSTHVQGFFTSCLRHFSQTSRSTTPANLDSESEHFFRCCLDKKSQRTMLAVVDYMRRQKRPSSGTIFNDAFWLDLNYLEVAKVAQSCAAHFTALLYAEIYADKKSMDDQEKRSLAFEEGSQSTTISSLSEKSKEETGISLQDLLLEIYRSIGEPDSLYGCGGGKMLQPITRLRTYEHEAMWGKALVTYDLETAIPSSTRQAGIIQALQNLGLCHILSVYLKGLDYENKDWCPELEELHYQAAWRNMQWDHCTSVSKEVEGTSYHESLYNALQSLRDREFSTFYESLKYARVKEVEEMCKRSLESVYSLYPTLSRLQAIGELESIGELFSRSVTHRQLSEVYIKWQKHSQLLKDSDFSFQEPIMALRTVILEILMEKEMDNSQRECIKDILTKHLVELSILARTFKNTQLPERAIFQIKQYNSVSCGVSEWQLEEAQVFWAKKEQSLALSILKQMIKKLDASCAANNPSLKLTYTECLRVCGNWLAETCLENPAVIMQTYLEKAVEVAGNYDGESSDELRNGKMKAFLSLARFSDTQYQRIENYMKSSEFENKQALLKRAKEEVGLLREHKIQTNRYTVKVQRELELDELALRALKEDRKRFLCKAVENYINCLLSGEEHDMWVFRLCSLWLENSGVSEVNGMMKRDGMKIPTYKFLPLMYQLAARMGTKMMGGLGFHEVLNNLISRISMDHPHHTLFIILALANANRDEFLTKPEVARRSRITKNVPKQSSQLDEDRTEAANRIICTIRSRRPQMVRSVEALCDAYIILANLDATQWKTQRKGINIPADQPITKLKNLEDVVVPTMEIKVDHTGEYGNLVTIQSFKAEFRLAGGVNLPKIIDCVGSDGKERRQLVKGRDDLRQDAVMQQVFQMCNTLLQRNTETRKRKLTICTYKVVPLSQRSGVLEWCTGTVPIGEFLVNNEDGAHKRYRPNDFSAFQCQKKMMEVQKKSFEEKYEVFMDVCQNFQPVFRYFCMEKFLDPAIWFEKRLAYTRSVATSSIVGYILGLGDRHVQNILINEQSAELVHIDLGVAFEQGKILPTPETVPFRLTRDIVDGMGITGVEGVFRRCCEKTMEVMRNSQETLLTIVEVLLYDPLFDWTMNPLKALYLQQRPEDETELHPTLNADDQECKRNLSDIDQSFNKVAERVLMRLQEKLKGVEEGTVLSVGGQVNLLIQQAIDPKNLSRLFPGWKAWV

[6] = molecular target: DNA-dependent protein kinase catalytic subunit (Homo sapiens, UniProt P78527)
[7] = molecular target: Serine/threonine-protein kinase mTOR (Homo sapiens, UniProt P42345); assay: Inhibition of mTOR (unknown origin) by alphascreen SureFire p70 S6K (p-Thr389) assay
Outline: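 They were treated with compound for 1 h under the same conditions. The read-out was p70 S6K phospho-Thr389.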

[8] = Octanol-water distribution coefficient, log D of the compound with pH 7.4 PBS buffer
[9] = Apparent permeability across apical to basolateral side in human Caco2 cells at pH 7.4; conditions: Caco-2, pH 7.4
[10] = Apparent permeability across basolateral to apical side in human Caco2 cells at pH 7.4; conditions: Caco-2, pH 7.4
[11] = Oral bioavailability in rat at 2.5 mg/kg; type: ADME, organism-based; conditions: in vivo
[12] = molecular target: Voltage-gated inwardly rectifying potassium channel KCNH2 (Homo sapiens, UniProt Q12809); assay: Inhibition of human ERG by automated whole cell electrophysiology
[13] = Clearance in rat at 2.5 mg/kg; type: ADME, organism-based; parameters: dose 2.5 mg/kg; conditions: in vivo
[14] = Volume of distribution at steady state in rat at 2.5 mg/kg; type: ADME, organism-based; parameters: dose 2.5 mg/kg; conditions: in vivo, read-out: Vdss
[15] = Half life in rat at 2.5 mg/kg; type: ADME, organism-based; parameters: dose 2.5 mg/kg; conditions: in vivo
Liver microsome = assay: Metabolic stability in human liver microsomes assessed as level of GSH adduct after 60 mins at 10 uM by GSH trapping assay; conditions: 1 h

For C[C@@H]1Cn2ncc(C3CCN(S(C)(=O)=O)CC3)c2CN1c1ccnc2[nH]cnc12, the “inhibition (INH)” value (Cytochrome P450 3A4) was “Active” and the IC50 [1] was 0.002 µM.

In the case of COc1ccc(-c2ccc3ncc(-c4ccc(C(N)=O)cc4)n3n2)cc1OC, the IC50 [1] is reported as 0.026 µM and the IC50 [2] is reported as 0.009 µM.

In the case of CN(C)S(=O)(=O)c1ccc(-c2cnc3ccc(-c4ccnc5[nH]ccc45)nn23)cc1, the IC50 [1] is reported as 0.0005 µM, the IC50 [2] is reported as 0.04 µM and the IC50 [3] is reported as 0.044 µM.

Work on CN(C)S(=O)(=O)c1ccc(-c2cnn3c2CN(c2ccnc4[nH]ccc24)CC3)cc1 yielded an IC50 [1] of 0.001 µM, a solubility thermodynamic [4] of 3 µM (≈ 1.27 µg/mL) and an IC50 [2] of 1.1 µM.

C[C@@H]1Cn2ncc(-c3ccc(S(=O)(=O)N(C)C)cc3)c2CN1c1ccnc2[nH]ccc12 gave an IC50 [1] of 0.0005 µM, a solubility thermodynamic [4] of 188 µM (≈ 82.1 µg/mL) and an IC50 [2] of over 10 µM. The IC50 [3] was 0.123 µM.

For C[C@@H]1Cn2ncc(-c3ccc(S(C)(=O)=O)cc3)c2CN1c1ccnc2[nH]ccc12, the IC50 [1] was 0.0003 µM, the IC50 [5] was 0.13 µM and the IC50 [6] was 0.14 µM. For the same compound, the IC50 [7] was 1.1 µM.

Compound C[C@@H]1Cn2ncc(C3CCN(S(C)(=O)=O)CC3)c2CN1c1ccnc2[nH]ccc12 has an IC50 [1] of 0.001 µM, an IC50 [5] of 14 µM and an IC50 [6] of 6.5 µM. It also gave an IC50 [7] of over 2.3 µM, a solubility thermodynamic [4] of 965 µM (≈ 400 µg/mL) and a logD [8] of 2.4. For the same compound, the Papp A→B [9] was 10 ×10⁻⁶ cm/s and the Papp B→A [10] was 44 ×10⁻⁶ cm/s.

With C[C@@H]1Cn2ncc(C3CCN(S(C)(=O)=O)CC3)c2CN1c1cc(Cl)nc2[nH]ccc12 the bioavailability [11] was 64%, the IC50 [1] was 0.0004 µM and the IC50 [5] was 4.3 µM. It also gave an IC50 [6] of 1.6 µM, an IC50 [7] of 4.4 µM and an IC50 [12] of 12.5 µM. It also gave a solubility thermodynamic [4] of 37 µM (≈ 16.6 µg/mL), a logD [8] of 3.4 and a Papp A→B [9] of 18 ×10⁻⁶ cm/s. For the same compound, the Papp B→A [10] was 30 ×10⁻⁶ cm/s, the clearance [13] was 57 mL/min/kg and the Vd [14] was 3.3 L/kg. The half-life [15] was 51.6 min.

In the case of C[C@@H]1Cn2ncc(C3CCN(S(C)(=O)=O)CC3)c2CN1c1ccnc2[nH]ncc12, the “inhibition (INH)” value (Cytochrome P450 3A4) is reported as “Not Active” and the IC50 [1] is reported as 0.029 µM.

In the case of C[C@@H]1Cn2ncc(C3CCN(S(C)(=O)=O)CC3)c2CN1c1ccnc(N)c1, the “inhibition (INH)” value (Cytochrome P450 3A4) is reported as “Active” and the IC50 [1] is reported as 0.44 µM.

Compound CC1(C)Cn2ncc(C3CCN(S(C)(=O)=O)CC3)c2CN1c1cc(Cl)nc2[nH]ccc12 has a Ratio (Cytochrome P450 3A4) of 0.023 µL/min/pmol and an IC50 [1] of 6.2 µM.

For C[C@@H]1[C@@H](C)n2ncc(C3CCN(S(C)(=O)=O)CC3)c2CN1c1ccnc2[nH]ccc12, the Ratio (Cytochrome P450 3A4) was 0.004 µL/min/pmol and the IC50 [1] was 2.1 µM.

Work on C[C@@H]1Cc2ncn(C3CCN(S(C)(=O)=O)CC3)c2CN1c1ccnc2[nH]ccc12 yielded a Ratio (Cytochrome P450 3A4) of 0.001 µL/min/pmol and an IC50 [1] of 0.041 µM.

With C[C@@H]1Cn2ncc(C3CCN(S(C)(=O)=O)CC3)c2C(=O)N1c1ccnc2[nH]ccc12 the TDI (Cytochrome P450 3A4) was “Not Active” and the IC50 [1] was 0.064 µM.

For [2H][C@@]1(C)Cn2ncc(C3CCN(S(C)(=O)=O)CC3)c2CN1c1cc(Cl)nc2[nH]ccc12, the Stability (Liver microsome) was “Stable”.

In the case of [2H]C1([2H])c2c(C3CCN(S(C)(=O)=O)CC3)cnn2C[C@@H](C)N1c1cc(Cl)nc2[nH]ccc12, the Stability (Liver microsome) is reported as “Unstable”.

In the case of [2H]C1([2H])c2c(C3CCN(S(C)(=O)=O)CC3)cnn2C[C@@]([2H])(C)N1c1cc(Cl)nc2[nH]ccc12, the Stability (Liver microsome) is reported as “Unstable”.
